Tests used:
[1] = test system: transgenic SC_APP C. elegans; test: C. elegans neurotoxicity assay; format: in vivo
synaptophysin, iba1 = test: Synaptophysin and iba1 immunohistochemistry in brain; format: in vivo, mouse
How it was run: (§1)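 After behavioural testing at the end of chronic daily SC dosing, APPLond/Swe+ and WT mice were perfused with PBS and brains collected. Brains were bisected sagittally: one half was frozen at −80°C, and the other was fixed overnight in 4% formalin, then kept at 4°C in 30% sucrose until processing.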

[2] = test system: Thy1-hAPP^Lond/Swe+ mice and WT littermates; test: Morris Water Maze; format: in vivo, mouse
How it was run: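 Dose-response cohort: APPLond/Swe+ and WT littermates aged 6.7 months, given 3, 10 or 30 mg/kg SC daily for 60 days (n=4–5 per group). MWM started after 35 days of dosing, with hidden-platform learning followed by reversal-learning hidden-platform trials. Mice floating extensively or unable to swim were excluded. Analysis used repeated-measures ANOVA with Dunnett's or one-way ANOVA with Fisher's LSD; mean ±SEM.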

Sig2R = conditions: read-out: Ki Sig2R; ref Sahn et al. 2016; cited from earlier work
IL1β = test: qRT-PCR of inflammatory markers in cortical tissue; format: in vivo, mouse; conditions: APP^Lond/Swe+ mice, dose-response cohort
[3] = test system: Thy1-hAPP^Lond/Swe+ mice and WT littermates; test: Sociability / social discrimination test; format: in vivo, mouse; conditions: for sociability test: preference mouse cup vs empty cup: 10 mg/kg/d SC, after 35 days of dosing
How it was run: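 APPLond/Swe+ and WT littermates dosed SC daily in late afternoon; on test days, dosing followed testing. Chronic study: 10 mg/kg for 64 days from 4.5 months; sociability measured as exploration of a cup holding a C57Bl/6 mouse vs an empty cup. Dose-response study: 3, 10 or 30 mg/kg from 6.7 months; social discrimination of novel vs familiar mouse after 30 days of dosing, by t-test.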

[4] = test system: human SK-N-SH neuroblastoma cells; test: Intracellular calcium assay; format: cell-based; conditions: for calcium response: compound alone
Aβ = Aβ pathology; format: in vivo, mouse; conditions: APP^Lond/Swe+ mice, 10 mg/kg/d chronic
How it was run: as §1

PK study in mice = format: in vivo, C57Bl/6J mice; conditions: mouse; for bioavailability: AUC(0-3h) vs intravenous
[5] = test system: Thy1-hAPP^Lond/Swe+ mice and WT littermates; test: Y-maze test; format: in vivo, mouse
How it was run: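 Y-maze spontaneous alternation and total arm entries in APPLond/Swe+ and WT littermates dosed SC daily, tested during the active cycle in balanced morning and afternoon sessions. Chronic study: 10 mg/kg, tested after 50 days of dosing. Dose-response study: 3, 10 or 30 mg/kg for 60 days. Alternation was compared with a 50% theoretical mean by one-sample t-test; mean ±SEM.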

[6] = molecular target: CNS-relevant targets, including opioid, adrenergic, nACR, mAChR, and NMDA receptors, neurotransmitter transporters and ion channels; test: Off-target binding, CNS-relevant targets; conditions: read-out: off-target affinity Ki; most CNS-relevant targets; Supplemental table 2
[7] = test system: Thy1-hAPP^Lond/Swe+ mice and WT littermates; format: in vivo, mouse
How it was run: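 APPLond/Swe+ and WT littermates, single-housed on a reverse light cycle, balanced for body weight and pre-dose locomotor activity. Dosing was 10 mg/kg SC once daily in late afternoon for 64 days, started at 4.5 months of age. Activity chamber was run first in the behavioural battery, during the active cycle. After behavioural testing, blood and organs were collected at sacrifice for blood chemistry and histopathology.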

microglia = conditions: induced by fragments of amyloid beta; ref Behensky et al. 2013; cited from earlier work
[8] = test system: neural progenitor cells derived from adult rat brain; conditions: ref Liu et al. 2009; cited from earlier work

## CN1CCN(c2ccc3c(c2)[C@H]2C[C@@H]3CCN2C(=O)OCc2ccccc2)CC1 [SAS-0132]
[1]; 200 µM, 5-day treatment, day 5 of adulthood, SC_APP worms, p < 0.01
  neurodegeneration of VC4 and VC5 neurons vs vehicle: decreased neurodegeneration
[1]; 200 µM, SC_APP worms, vem-1 RNAi co-treatment
  neuroprotection in animals with vem-1 (PGRMC1) knocked-down by RNAi: provided no further neuroprotection
[1]; from C. elegans data compared with vem-1 null mutations
  functional classification at Sig2R/PGRMC1: Sig2R/PGRMC1 antagonists
synaptophysin, iba1; APP^Lond/Swe+ mice, 10 mg/kg/d chronic
  synaptophysin immunoreactivity, CA3 (synapse loss): did not alter the extent of synapse loss
synaptophysin, iba1; WT or APP^Lond/Swe+ mice, chronic daily dosing study
  iba1 immunoreactivity: no drug-related effects
[2]; APP^Lond/Swe+ mice
  MWM hidden platform learning phase: had no effect on the cognitive functions
  MWM reversal learning trials: no significant effects of SAS-0132 treatment
[2]; APP^Lond/Swe+ mice, 10 mg/kg
  MWM reversal learning probe trial: target quadrant preference: showed target quadrant preference
[2]; APP^Lond/Swe+ mice, 3 and 10 mg/kg
  MWM reversal learning: escape latency vs vehicle: non-significant decreased escape latency
[2]; WT mice, 3 mg/kg
  MWM probe trial: target quadrant preference: showed a clear preference for the target quadrant
  MWM reversal probe trial: target quadrant preference: all WT groups showed target quadrant preference with the exception of the 3 mg/kg dose group
[2]; WT mice, 3 and 30 mg/kg, started after 35 days of dosing
  MWM hidden platform learning: escape latency: found the escape platform faster than the vehicle-treated WT mice
[2]; WT mice, 10 and 30 mg/kg
  MWM reversal learning day 2: escape latency: found the escape platform faster than WT mice treated with vehicle
  MWM reversal learning probe trial: target quadrant preference: demonstrated recall and showed target quadrant preference
Sig2R
  Ki: 90 nM
IL1β
  IL1β mRNA expression: decreased the expression of the inflammatory cytokine IL1β
[3]; APP^Lond/Swe+ mice, p < 0.05
  sociability test: preference mouse cup vs empty cup: showed a distinct preference for the cup containing a mouse over the empty cup
[3]; WT mice
  sociability test: preference mouse cup vs empty cup: not significantly altered
[3]; dose-response study, 30 mg/kg
  sociability: did not impair sociability
[3]; dose-response study, APP^Lond/Swe+ mice, 3 mg/kg
  social discrimination: novel vs familiar mouse: showed a significant preference for a novel mouse over a familiar one
[4]; 100 µM
  effects on intracellular Ca2+ compared with DKR-1051: weaker than the effects of DKR-1051
  calcium response: significant increases in intracellular Ca^2+
[4]; SAS-0132 applied before DKR-1051, lower concentrations (0.1-30 µM)
  effect on calcium response induced by DKR-1051 (100 µM): significantly attenuated the DKR-0151-induced calcium response
[4]; concentrations up to 30 µM
  calcium response: fails to produce a significant calcium response
Aβ
  intracellular Aβ immunoreactivity (cortex, hippocampus, amygdala): does not affect levels of intracellular Aβ
  soluble and insoluble Aβ40 and Aβ42 (ELISA) vs vehicle: no significant difference
PK study in mice; 10 mg/kg IV, SC and PO, up to 3 h post-administration
  plasma levels: Detectable levels
PK study in mice; 10 mg/kg oral
  bioavailability: 7%
PK study in mice; 10 mg/kg subcutaneous, 3 h post-administration
  brain concentration: 3.8 µM
PK study in mice; 10 mg/kg subcutaneous
  bioavailability: 45%
PK study in mice; 24 h after single 10 mg/kg subcutaneous injection
  concentration in brain homogenates: 1.6 ng/g
[5]; WT and APP^Lond/Swe+ mice, 10 mg/kg/d, chronic daily dosing study
  Y-maze total arm entries: not different among the four groups
[5]; dose-response study, WT and APP^Lond/Swe+ mice, 30 mg/kg
  Y-maze spontaneous alternation: showed impaired spontaneous alternation behavior
[5]; dose-response study, WT mice, 30 mg/kg
  Y-maze spontaneous alternation: showed impaired alternation behavior
[5]; dose-response study, WT mice, 3 and 10 mg/kg
  Y-maze spontaneous alternation: did not affect their performance
[5]; dose-response study, all groups
  Y-maze total arm entries: not different among groups
[6]
  Ki: 0.5 to 10 µM
[7]; WT mice, 10 mg/kg/d for 64 days, Supplemental tables 3-4
  blood chemistry and histopathology: no signs of SAS- 0132 induced toxicity
[7]; after 24 days of treatment
  locomotor activity in activity chamber vs vehicle: not significantly different
[7]; both chronic daily dosing studies, 3-30 mg/kg/d, 60-64 days
  general health of treated animals: remained healthy and exhibited no detectable abnormalities

## CCOc1ccc2nc(SCCN3CCOCC3)[nH]c2c1 [afobazole]
microglia
  neurotoxic microglia stimulation and apoptosis: reduces neurotoxic microglia stimulation and apoptosis

## CC(=O)[C@H]1CC[C@H]2[C@@H]3CCC4=CC(=O)CC[C@]4(C)[C@H]3CC[C@]12C [progesterone]
[8]
  neurogenic and neuroprotective effects: exerts neurogenic and neuroprotective effects

Source: publication PMC5312682 (Journal of neurochemistry, 2017)
